According to paper PMC2874112 (Bioconjugate chemistry, 2010):

Key:
MCF-7 cells = assay: Proliferation study; type: cell-based; settings: tamoxifen-sensitive MCF7 cells, 1 nM estradiol, 7 days, MTT
Procedure, shortened: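 MCF-7 cells were maintained in phenol red free DMEM F-12 HAM with glutamine, penicillin/streptomycin and 10% FBS at 37 °C under 5% CO2. […] Cell number was read by MTT. Two experiments were run, each in triplicate.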

[1] = target: T1, ER alpha levels in MCF7 cells (Homo sapiens, UniProt P03372); assay: Receptor stability study; type: cell-based; settings: 24 hours, 10 nM estradiol, 100 nM fulvestrant, 10 μM OHT-6C-BODIPY
T1 sequence (P03372 1-595): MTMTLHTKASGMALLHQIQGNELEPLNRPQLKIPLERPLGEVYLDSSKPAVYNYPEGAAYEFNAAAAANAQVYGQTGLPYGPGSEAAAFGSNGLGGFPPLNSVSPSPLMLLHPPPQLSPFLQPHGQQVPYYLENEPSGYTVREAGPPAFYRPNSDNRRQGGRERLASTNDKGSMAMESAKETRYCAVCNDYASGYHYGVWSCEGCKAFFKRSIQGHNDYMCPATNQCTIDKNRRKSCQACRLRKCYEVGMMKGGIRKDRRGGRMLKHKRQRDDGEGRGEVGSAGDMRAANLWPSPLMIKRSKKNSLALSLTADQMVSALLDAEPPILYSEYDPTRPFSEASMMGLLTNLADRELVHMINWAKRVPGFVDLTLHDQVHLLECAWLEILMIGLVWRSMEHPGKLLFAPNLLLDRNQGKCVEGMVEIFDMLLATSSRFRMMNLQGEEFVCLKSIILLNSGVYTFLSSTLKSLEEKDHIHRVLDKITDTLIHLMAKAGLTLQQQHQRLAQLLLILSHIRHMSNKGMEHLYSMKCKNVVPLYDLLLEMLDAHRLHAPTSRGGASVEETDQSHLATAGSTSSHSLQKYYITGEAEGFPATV

| Structure (SMILES) | Effect on estradiol-induced growth (MCF-7 cells) | Effect on cellular ER alpha levels [1] |
| --- | --- | --- |
| CC/C(=C(\c1ccc(O)cc1)c1ccc(OCCN(C)C)cc1)c1ccccc1 [OHT, 4-hydroxytamoxifen] | able to block estradiol-induced growth | – |
| C[C@]12CC[C@@H]3c4ccc(O)cc4C[C@@H](CCCCCCCCC[S+]([O-])CCCC(F)(F)C(F)(F)F)[C@H]3[C@@H]1CC[C@@H]2O (some centres unmarked) [fulvestrant] | – | marked receptor downregulation |
